# Test results as given in ChEMBL document CHEMBL3627716, “Structure-activity relationship studies of the lipophilic tail region of sphingosine kinase 2 inhibitors” (Bioorg Med Chem Lett, 2015).
# Experiments:
# [1] = target: T1, Sphingosine kinase 2 (Mus musculus) (UniProt Q9JIA7); experiment: Inhibition of mouse recombinant SphK2 assessed as remaining enzyme activity at 10 uM using gamma[32P]ATP incubated for 20 mins by liquid scintillation counting method
# T1 sequence (whole entry): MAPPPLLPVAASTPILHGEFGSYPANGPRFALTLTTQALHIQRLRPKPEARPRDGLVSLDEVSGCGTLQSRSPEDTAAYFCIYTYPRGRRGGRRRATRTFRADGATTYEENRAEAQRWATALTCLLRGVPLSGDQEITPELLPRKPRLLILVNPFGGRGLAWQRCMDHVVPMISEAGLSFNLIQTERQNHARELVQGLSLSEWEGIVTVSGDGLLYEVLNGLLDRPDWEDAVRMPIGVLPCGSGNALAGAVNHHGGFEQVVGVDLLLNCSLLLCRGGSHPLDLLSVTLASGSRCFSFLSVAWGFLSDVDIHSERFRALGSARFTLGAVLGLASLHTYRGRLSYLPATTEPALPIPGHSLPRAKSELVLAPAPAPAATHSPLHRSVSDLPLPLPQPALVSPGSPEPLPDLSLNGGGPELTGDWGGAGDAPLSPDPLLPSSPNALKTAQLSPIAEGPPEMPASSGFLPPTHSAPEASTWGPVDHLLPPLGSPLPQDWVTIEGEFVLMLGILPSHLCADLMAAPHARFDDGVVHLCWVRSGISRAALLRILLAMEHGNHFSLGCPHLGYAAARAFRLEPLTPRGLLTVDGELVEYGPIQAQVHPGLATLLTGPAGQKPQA
# Summary of the method: (§1)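 Cell lysate containing recombinant mouse SphK2 incubated with sphingosine and γ-[³²P]ATP, with or without inhibitor, 20 min. Reactions extracted, ³²P-S1P separated by TLC and counted by liquid scintillation. Activity reported as ³²P-S1P formed; screened at 10 μM, with some compounds also assayed at 1 μM. Each value is the mean of two experiments.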
# [2] = target: T1, Sphingosine kinase 2 (Mus musculus); experiment: Inhibition of mouse recombinant SphK2 assessed as remaining enzyme activity at 1 uM using gamma[32P]ATP incubated for 20 mins by liquid scintillation counting method; summary of the method: as §1
Structure (SMILES),Activity [1] [%],Activity [2] [%]
CCCCCCc1ccc(-c2noc([C@@H]3CCCN3C(=N)N)n2)cc1,35,76
N=C(N)N1CCC[C@H]1c1nc(-c2ccc(I)cc2)no1,63,–
CCCCCCCCCCc1ccc(-c2noc([C@@H]3CCCN3C(=N)N)n2)cc1,9,46
N=C(N)N1CCC[C@H]1c1nc(-c2ccc(N3CCN(C(=O)Cc4ccccc4)CC3)cc2)no1,86,–
N=C(N)N1CCC[C@H]1c1nc(-c2ccc(N3CCN(Cc4ccccc4)CC3)cc2)no1,89,–
N=C(N)N1CCC[C@H]1c1nc(-c2ccc(CCc3ccccc3)cc2)no1,70,–
CCCCCCCCCCCCCCCCc1noc([C@@H]2CCCN2C(=N)N)n1,52,–
CCCCCCCCc1ccc(-c2noc([C@@H]3CCCN3C(=N)N)n2)cc1,9,44
N=C(N)N1CCC[C@H]1c1nc(-c2ccc(N3CCN(C(=O)C45CC6CC(CC(C6)C4)C5)CC3)cc2)no1,87,–
CCCCCCCCCCCCc1ccc(-c2noc([C@@H]3CCCN3C(=N)N)n2)cc1,15,56
CCOCc1cc(C)cc(Cc2ccc(-c3noc([C@@H]4CCCN4C(=N)N)n3)cc2)c1,46,99
CCCCCCc1ccc(-c2noc([C@@H]3CCN3C(=N)N)n2)cc1,45,86
N=C(N)N1CCC[C@H]1c1nc(-c2ccc(CS(=O)(=O)c3ccccc3)cc2)no1,88,–
CCCCCCCCCCc1ccc(-c2noc([C@@H]3CCN3C(=N)N)n2)cc1,12,–
CCCCCCCCCCCCc1noc([C@@H]2CCCN2C(=N)N)n1,57,–
CCCCCCCCCCCCCCc1ccc(-c2noc([C@@H]3CCCN3C(=N)N)n2)cc1,16,52
CC(C)CC(=O)N1CCN(c2ccc(-c3noc([C@@H]4CCCN4C(=N)N)n3)cc2)CC1,90,–
N=C(N)N1CC[C@H]1c1nc(-c2ccc(N3CCOCC3)cc2)no1,94,–
CCCCCCCCc1noc([C@@H]2CCCN2C(=N)N)n1,88,–
CN1CCN(c2ccc(-c3noc([C@@H]4CCN4C(=N)N)n3)cc2)CC1,90,–
N=C(N)N1CC[C@H]1c1nc(-c2ccc(-c3ccccc3)cc2)no1,91,–
